Results: ChEMBL document CHEMBL1944562, “Design, synthesis of some new (2-aminothiazol-4-yl)methylester derivatives as possible antimicrobial and antitubercular agents” (2012)
In brackets after ≈: the same amount, converted by molar mass.

Key:
Type in all cases: functional
[1] = system: Escherichia coli; test: Antibacterial activity against Escherichia coli ATCC 25922 after 16 to 18 hrs by […]
[2] = system: Klebsiella pneumoniae; test: Antibacterial activity against Klebsiella pneumoniae at MIC after 3 to 4 days
Outline: (§1)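 Agar well diffusion on seeded agar plates, 20 mL agar per dish, dried 1 h at 37 °C. Wells punched and loaded with test compound in DMSO at its MIC. DMSO-only control. Plates run in triplicate and kept 3-4 days at 37 °C. Inhibition zone diameter measured.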

[3] = system: Mycobacterium tuberculosis; test: Antitubercular activity against Mycobacterium tuberculosis H37Rv after 7 days by resazurin assay; conditions: 168 h
Outline: (§2)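 M. tuberculosis H37Rv ATCC 27294 grown in Middlebrook 7H9 broth with 10% OADC and adjusted to McFarland 2. Culture was diluted 1:4 into fresh medium. Compounds came from 2 mg/mL DMF stocks, screened first at 1, 10 and 100, then at 0.3125–5. DMF-only controls were included. After 7 days at 37 °C, 0.01% resazurin was added; a blue-to-pink change marked growth, and the MIC was read.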

[4] = system: Pseudomonas aeruginosa; test: Antibacterial activity against Pseudomonas aeruginosa ATCC 27853 after 16 to 18 hrs by […]
[5] = system: Talaromyces marneffei; test: Antifungal activity against Penicillium marneffei after 3 to 4 days by serial plate dilution method
[6] = system: Candida albicans; test: Antifungal activity against Candida albicans after 3 to 4 days by serial plate dilution method
[7] = system: Bacillus subtilis; test: Antibacterial activity against Bacillus subtilis at MIC after 3 to 4 days; outline: as §1
[8] = system: Staphylococcus aureus; test: Antibacterial activity against Staphylococcus aureus ATCC 25923 after 16 to 18 hrs by serial plate dilution method
[9] = system: Mycolicibacterium smegmatis; test: Antitubercular activity against Mycobacterium smegmatis ATCC 19420 after 7 days by resazurin assay; conditions: ATCC 19420, 168 h
Outline: (§3)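 Middlebrook 7H9 broth with 10% OADC, culture adjusted to McFarland 2. 50 µL culture added to 150 µL fresh medium. Stocks at 2 mg/mL in DMF, tested first at 1, 10 and 100 µg/mL, then at 0.3125-5 µg/mL. DMF controls. After 7 days at 37 °C, 0.01% resazurin added. Blue-to-pink change read for MIC.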

[10] = system: Aspergillus flavus; test: Antifungal activity against Aspergillus flavus NCIM N0.524 at MIC after 3 to 4 days
Outline: (§4)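 Fungal suspension made by transferring a loopful of culture to 3 mL saline and seeding agar plates, 20 mL agar per dish, dried 1 h at 37 °C. Punched wells loaded with test compound in DMSO at its MIC. DMSO-only control. Triplicate plates held 3-4 days at 37 °C. Inhibition zone diameter measured.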

[11] = system: Candida albicans; test: Antifungal activity against Candida albicans at MIC after 3 to 4 days; outline: as §4
[12] = system: Mycobacterium tuberculosis; test: Antitubercular activity against Mycobacterium tuberculosis H37Rv assessed as growth inhibition after 7 days by resazurin assay; outline: as §2
[13] = system: Aspergillus fumigatus; test: Antifungal activity against Aspergillus fumigatus NCIM N0.902 at MIC after 3 to 4 days; outline: as §4
[14] = system: Trichophyton mentagrophytes; test: Antifungal activity against Trichophyton mentagrophytes after 3 to 4 days by serial plate dilution method
[15] = system: Aspergillus fumigatus; test: Antifungal activity against Aspergillus fumigatus NCIM N0.902 after 3 to 4 days by serial plate dilution method
[16] = system: Mycolicibacterium fortuitum; test: Antitubercular activity against Mycobacterium fortuitum ATCC 19542 after 7 days by resazurin assay; conditions: ATCC 19542, 168 h; outline: as §3
[17] = system: Klebsiella pneumoniae; test: Antibacterial activity against Klebsiella pneumoniae after 16 to 18 hrs by […]
[18] = system: Bacillus subtilis; test: Antibacterial activity against Bacillus subtilis after 16 to 18 hrs by […]
[19] = system: Pseudomonas aeruginosa; test: Antibacterial activity against Pseudomonas aeruginosa ATCC 27853 at MIC after 3 to 4 days; outline: as §1
[20] = system: Aspergillus flavus; test: Antifungal activity against Aspergillus flavus NCIM N0.524 after 3 to 4 days by serial plate dilution method
[21] = system: Talaromyces marneffei; test: Antifungal activity against Penicillium marneffei at MIC after 3 to 4 days; outline: as §4
[22] = system: Trichophyton mentagrophytes; test: Antifungal activity against Trichophyton mentagrophytes at MIC after 3 to 4 days; outline: as §4
[23] = system: Escherichia coli; test: Antibacterial activity against Escherichia coli ATCC 25922 at MIC after 3 to 4 days; outline: as §1
[24] = system: Staphylococcus aureus; test: Antibacterial activity against Staphylococcus aureus ATCC 25923 at […] after 3 to 4 days; outline: as §1

With Nc1nc(COC(=O)c2ccc(Cl)cc2)cs1 the MIC [1] was 6.25 µg/mL (≈ 23.3 µM), the “diameter of the inhibition zone (DIZ)” value [2] was 16 mm and the MIC [3] was > 100 µg/mL. For the same compound, the MIC [4] was 6.25 µg/mL (≈ 23.3 µM), the MIC [5] was 25 µg/mL (≈ 93 µM) and the MIC [6] was 25 µg/mL (≈ 93 µM). The “diameter of the inhibition zone (DIZ)” value [7] was 16 mm, the MIC [8] was 6.25 µg/mL (≈ 23.3 µM) and the MIC [9] was > 100 µg/mL. For the same compound, the “diameter of the inhibition zone (DIZ)” value [10] was <10 mm, the “diameter of the inhibition zone (DIZ)” value [11] was <10 mm and the “growth inhibition (GI)” value [12] was 0%. The “diameter of the inhibition zone (DIZ)” value [13] was 16 mm, the MIC [14] was 6.25 µg/mL (≈ 23.3 µM) and the MIC [15] was 6.25 µg/mL (≈ 23.3 µM). The MIC [16] was > 100 µg/mL, the MIC [17] was 6.25 µg/mL (≈ 23.3 µM) and the MIC [18] was 6.25 µg/mL (≈ 23.3 µM). The “diameter of the inhibition zone (DIZ)” value [19] was 16 mm, the MIC [20] was 25 µg/mL (≈ 93 µM) and the “diameter of the inhibition zone (DIZ)” value [21] was <10 mm. For the same compound, the “diameter of the inhibition zone (DIZ)” value [22] was 16 mm, the “diameter of the inhibition zone (DIZ)” value [23] was 16 mm and the “diameter of the inhibition zone (DIZ)” value [24] was 16 mm.

For Nc1nc(COC(=O)c2ccc(Br)cc2)cs1, the MIC [1] was 25 µg/mL (≈ 79.8 µM), the “diameter of the inhibition zone (DIZ)” value [2] was 16 mm and the MIC [3] was 2.5 µg/mL (≈ 7.98 µM). It also gave an MIC [4] of 25 µg/mL (≈ 79.8 µM), an MIC [5] of 25 µg/mL (≈ 79.8 µM) and an MIC [6] of 6.25 µg/mL (≈ 20 µM). For the same compound, the “diameter of the inhibition zone (DIZ)” value [7] was <10 mm, the MIC [8] was 25 µg/mL (≈ 79.8 µM) and the MIC [9] was 2.5 µg/mL (≈ 7.98 µM). The “diameter of the inhibition zone (DIZ)” value [10] was <10 mm, the “diameter of the inhibition zone (DIZ)” value [11] was 16 mm and the “growth inhibition (GI)” value [12] was <90%. The “diameter of the inhibition zone (DIZ)” value [13] was <10 mm, the MIC [14] was 12.5 µg/mL (≈ 39.9 µM) and the MIC [15] was 25 µg/mL (≈ 79.8 µM). For the same compound, the MIC [16] was > 100 µg/mL, the MIC [17] was 6.25 µg/mL (≈ 20 µM) and the MIC [18] was 25 µg/mL (≈ 79.8 µM). The “diameter of the inhibition zone (DIZ)” value [19] was <10 mm, the MIC [20] was 25 µg/mL (≈ 79.8 µM) and the “diameter of the inhibition zone (DIZ)” value [21] was <10 mm. The “diameter of the inhibition zone (DIZ)” value [22] was 11 mm, the “diameter of the inhibition zone (DIZ)” value [23] was <10 mm and the “diameter of the inhibition zone (DIZ)” value [24] was <10 mm.

With Nc1nc(COC(=O)c2ccccc2[N+](=O)[O-])cs1 the MIC [1] was 12.5 µg/mL (≈ 44.8 µM), the “diameter of the inhibition zone (DIZ)” value [2] was 16 mm and the MIC [3] was 0.625 µg/mL (≈ 2.24 µM). The MIC [4] was 25 µg/mL (≈ 89.5 µM), the MIC [5] was 12.5 µg/mL (≈ 44.8 µM) and the MIC [6] was 25 µg/mL (≈ 89.5 µM). The “diameter of the inhibition zone (DIZ)” value [7] was 11 mm, the MIC [8] was 12.5 µg/mL (≈ 44.8 µM) and the MIC [9] was 10 µg/mL (≈ 35.8 µM). For the same compound, the “diameter of the inhibition zone (DIZ)” value [10] was <10 mm, the “diameter of the inhibition zone (DIZ)” value [11] was <10 mm and the “growth inhibition (GI)” value [12] was 95%. The “diameter of the inhibition zone (DIZ)” value [13] was <10 mm, the MIC [14] was 25 µg/mL (≈ 89.5 µM) and the MIC [15] was 25 µg/mL (≈ 89.5 µM). It also gave an MIC [16] of 10 µg/mL (≈ 35.8 µM), an MIC [17] of 6.25 µg/mL (≈ 22.4 µM) and an MIC [18] of 12.5 µg/mL (≈ 44.8 µM). The “diameter of the inhibition zone (DIZ)” value [19] was <10 mm, the MIC [20] was 25 µg/mL (≈ 89.5 µM) and the “diameter of the inhibition zone (DIZ)” value [21] was 11 mm. The “diameter of the inhibition zone (DIZ)” value [22] was <10 mm, the “diameter of the inhibition zone (DIZ)” value [23] was 11 mm and the “diameter of the inhibition zone (DIZ)” value [24] was 11 mm.
